Results reported in ChEMBL document CHEMBL4765436, “Discovery, structure-activity relationship study and biological evaluation of 2-thioureidothiophene-3-carboxylates as a novel class of C-X-C chemokine receptor 2 (CXCR2) antagonists” (Eur J Med Chem, 2020).
Active and inactive are the calls of the source. The rule behind the calls is not given here.

What was measured:
[1] = target: T1, C-X-C chemokine receptor type 2 (Homo sapiens) (UniProt P25025); assay: Antagonist activity at CXCR2 (unknown origin) expressed in HEK293T cells cotransfected with GFP assessed as inhibition of CXCL8-induced p38 phosphorylation at 10 uM post CXCL8 treatment by immunoblot assay; format: cell-based
T1 sequence (whole entry): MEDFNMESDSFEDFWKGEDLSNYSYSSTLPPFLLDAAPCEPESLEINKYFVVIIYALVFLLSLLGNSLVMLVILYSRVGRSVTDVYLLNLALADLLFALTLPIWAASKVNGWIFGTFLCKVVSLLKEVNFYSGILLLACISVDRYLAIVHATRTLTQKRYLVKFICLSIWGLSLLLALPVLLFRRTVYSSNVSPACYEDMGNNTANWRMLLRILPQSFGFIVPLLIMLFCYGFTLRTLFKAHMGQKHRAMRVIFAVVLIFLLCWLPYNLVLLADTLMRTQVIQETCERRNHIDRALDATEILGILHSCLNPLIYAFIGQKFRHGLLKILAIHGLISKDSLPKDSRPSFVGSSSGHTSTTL
Method in brief: (§1)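 293T-CXCR2-GFP cells (5 x 10^5/well) were attached overnight, treated with compounds and lysed in RIPA buffer with protease/phosphatase inhibitors. Lysates were normalized by BCA and resolved on 10% SDS-PAGE. Blots were probed overnight at 4 °C with antibodies (1:500-1:1000) to p-ERK1/2, p-JNK, p-cJUN or p-p38, then with a fluorescent secondary antibody, and imaged by infrared imaging.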

[2] = target: T1, C-X-C chemokine receptor type 2 (Homo sapiens); assay: Antagonist activity at CXCR2 (unknown origin) expressed in HEK293T cells cotransfected with GFP assessed as inhibition of CXCL8-induced JNK phosphorylation at 10 uM post CXCL8 treatment by immunoblot assay; format: cell-based; method in brief: as §1
[3] = tested on: U2OS; assay: Antimigratory activity against human U2OS cells overexpressing CXCR2/bla assessed as reduction in CXCL8-mediated wound closure at 10 uM incubated for 20 mins followed by CXCL8 stimulation and measured after 24 hrs by Giemsa staining based scratch wound healing assay; format: functional, cell-based; conditions: time 24.3 hrs
Method in brief: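 CXCR2-bla U2OS cells were seeded at 35000/well in DMEM with 1% FBS overnight and scratched with a pipette tip. Compounds (10 μM) were added for 20 min, then CXCL8 (60 nM) for 24 h; unstimulated wells served as control. Cells were methanol-fixed, Giemsa-stained and imaged by transmitted light. Two independent experiments were run in duplicate.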

[4] = target: T1, C-X-C chemokine receptor type 2 (Homo sapiens); assay: Antagonist activity at CXCR2 (unknown origin) expressed in HEK293T cells cotransfected with GFP and p22F assessed as inhibition of CXCL8-reduced cAMP production at 5 uM incubated for 10 mins followed by CXCL8 stimulation and measured after 10 mins by luminescence based assay; format: functional, cell-based; conditions: filed as antagonist, time 20.0 min
Method in brief: (§2)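 293T-CXCR2-GFP-p22F cells express a cAMP-sensitive firefly luciferase. They were seeded at 30000 cells/well overnight in CO2-independent medium with 10% FBS, then incubated with 1% cAMP reagent for 2 h at 37 °C. Cells were pretreated with compound for 10 min, given CXCL8 (50 nM) for 10 min, then stimulated with forskolin (50 μM) until maximal signal (~80 min). Luminescence read-out.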

[5] = target: T1, C-X-C chemokine receptor type 2 (Homo sapiens); assay: Antagonist activity at CXCR2 (unknown origin) expressed in HEK293T cells cotransfected with GFP assessed as inhibition of CXCL8-induced AKT phosphorylation at 10 uM post CXCL8 treatment by immunoblot assay; format: cell-based
[6] = target: T1, C-X-C chemokine receptor type 2 (Homo sapiens); assay: Antagonist activity at CXCR2 (unknown origin) expressed in HEK293T cells cotransfected with GFP assessed as inhibition of CXCL8-induced ERK1/2 phosphorylation pretreated at 10 uM followed by treated with CXCL8 by immunoblot assay; format: cell-based; conditions: filed as antagonist; method in brief: as §1
[7] = target: T1, C-X-C chemokine receptor type 2 (Homo sapiens); assay: Antagonist activity at CXCR2 (unknown origin) expressed in HEK293T cells cotransfected with GFP and p22F assessed as inhibition of […] at 15 uM incubated at 37 degC for 30 min and at room temperature for 30 min by fluorescence based assay; format: functional, cell-based; conditions: filed as antagonist, time 60.0 min
Method in brief: (§3)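 293T-CXCR2-GFP cells were seeded at 30000 cells/well and loaded next day with Fluo-4 NW dye plus probenecid ([…] final). Loading was 30 min at 37 °C, then 30 min at room temperature, protected from light. Compound and CXCL8 (300 nM, by injector) were added. Fluorescence was read immediately (ex 490/em 535 nm) and normalized to the pre-stimulation baseline.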

[8] = target: T1, C-X-C chemokine receptor type 2 (Homo sapiens); assay: Antagonist activity at CXCR2 (unknown origin) expressed in HEK293T cells cotransfected with GFP assessed as inhibition of CXCL8-induced cJUN phosphorylation at 10 uM post CXCL8 treatment by immunoblot assay; format: cell-based; method in brief: as §1
[9] = target: T2, 5-hydroxytryptamine receptor 2B (Homo sapiens, UniProt P41595); assay: Inhibition of 5-HT2B (unknown origin) by radioligand binding assay
Method in brief: (§4)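 Secondary radioligand binding assay determining equilibrium binding affinity (Ki).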

[10] = target: C-X-C chemokine receptor type 4 (Homo sapiens, UniProt P61073); assay: Antagonist activity at CXCR4 (unknown origin) expressed in U2OS cells cotransfected with beta-arrestin/TEV protease fusion protein and beta-lactamase assessed as inhibition of SDF1-alpha-induced beta arrestin2 recruitment preincubated for 30 mins followed by SDF1-alpha stimulation and measured after 5 hrs by FRET based fluorescence/Tango assay
[11] = target: T3, C-X-C chemokine receptor type 2 (Homo sapiens, UniProt P25025); assay: (§5) Antagonist activity at CXCR2 (unknown origin) expressed in U2OS cells cotransfected with beta-arrestin/TEV protease fusion protein and beta-lactamase assessed as inhibition of CXCL8-induced beta arrestin2 recruitment preincubated for 30 mins followed by CXCL8 stimulation and measured after 5 hrs by FRET based fluorescence/Tango assay; format: cell-based
T3 sequence (P25025 whole entry): T1 sequence (whole entry)

[12] = target: T4, Alpha-2A adrenergic receptor (Homo sapiens, UniProt P08913); assay: Inhibition of alpha 2a-adrenergic receptor (unknown origin) by radioligand binding assay; method in brief: as §4
T4 sequence (P08913 whole entry): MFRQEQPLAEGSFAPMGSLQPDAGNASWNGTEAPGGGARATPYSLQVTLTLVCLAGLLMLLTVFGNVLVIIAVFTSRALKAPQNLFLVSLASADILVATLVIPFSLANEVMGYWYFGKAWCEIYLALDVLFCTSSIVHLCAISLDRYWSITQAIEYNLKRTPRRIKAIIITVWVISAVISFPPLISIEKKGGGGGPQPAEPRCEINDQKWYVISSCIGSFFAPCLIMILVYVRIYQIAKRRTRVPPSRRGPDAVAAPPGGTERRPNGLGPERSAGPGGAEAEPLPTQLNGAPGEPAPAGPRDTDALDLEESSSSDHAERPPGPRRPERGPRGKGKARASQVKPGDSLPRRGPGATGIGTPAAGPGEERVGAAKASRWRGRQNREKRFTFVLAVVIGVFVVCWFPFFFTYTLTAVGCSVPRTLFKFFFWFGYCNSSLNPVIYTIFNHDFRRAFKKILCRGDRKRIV

[13] = target: T5, Alpha-2A adrenergic receptor (Homo sapiens) (UniProt P08913); assay: Inhibition of alpha 2a-adrenergic receptor (unknown origin) at 10 uM by radioligand binding assay relative to control
T5 sequence (whole entry): T4 sequence (P08913 whole entry)
Method in brief: (§6)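 Primary radioligand binding screen across 50 GPCRs at a single concentration of 10 μM. Compounds with ≥50% inhibition went on to secondary binding.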

[14] = tested on: SK-OV-3; assay: Inhibition of colony formation in human SK-OV-3 cells at 8.9 to 20 uM incubated for 7 to 10 days in presence of doxorubicin by crystal violet staining based assay; format: functional, cell-based; conditions: dose 8.9-20 µM, time 7-10 day
Method in brief: (§7)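 Colony formation: cells were seeded at 300/well, attached overnight, then treated with compounds for 7-10 days until colonies formed in DMSO wells. Colonies were stained with 0.05% crystal violet for 30 min and washed with water.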

[15] = target: T2, 5-hydroxytryptamine receptor 2B; assay: Inhibition of 5-HT2B (unknown origin) at 10 uM by radioligand binding assay relative to control; method in brief: as §6
[16] = target: T6, Translocator protein (Homo sapiens, UniProt P30536); assay: Inhibition of PBR (unknown origin) at 10 uM by radioligand binding assay relative to control; method in brief: as §6
[17] = target: T6, Translocator protein; assay: Inhibition of PBR (unknown origin) by radioligand binding assay; method in brief: as §4
[18] = target: T1, C-X-C chemokine receptor type 2 (Homo sapiens); assay: Antagonist activity at CXCR2 (unknown origin) expressed in HEK293T cells cotransfected with GFP assessed as inhibition of CXCL8-induced p38 phosphorylation at 10 to 30 uM post CXCL8 treatment by immunoblot assay; format: cell-based; conditions: dose 10-30 µM; method in brief: as §1
[19] = target: T1, C-X-C chemokine receptor type 2 (Homo sapiens); assay: Antagonist activity at CXCR2 (unknown origin) expressed in HEK293T cells cotransfected with GFP assessed as inhibition of CXCL8-induced JNK phosphorylation at 10 to 30 uM post CXCL8 treatment by immunoblot assay; format: cell-based; conditions: dose 10-30 µM; method in brief: as §1
[20] = target: T1, C-X-C chemokine receptor type 2 (Homo sapiens); assay: Antagonist activity at CXCR2 (unknown origin) expressed in HEK293T cells cotransfected with GFP and p22F assessed as inhibition of CXCL8-reduced cAMP production at 10 uM incubated for 10 mins followed by CXCL8 stimulation and measured after 10 mins by luminescence based assay; format: functional, cell-based; conditions: time 20.0 min; method in brief: as §2
[21] = target: T1, C-X-C chemokine receptor type 2 (Homo sapiens); assay: Antagonist activity at CXCR2 (unknown origin) expressed in HEK293T cells cotransfected with GFP assessed as inhibition of CXCL8-induced ERK1/2 phosphorylation pretreated at 10 to 30 uM followed by treated with CXCL8 by immunoblot assay; format: cell-based; conditions: dose 10-30 µM; method in brief: as §1
[22] = target: T1, C-X-C chemokine receptor type 2 (Homo sapiens); assay: Antagonist activity at CXCR2 (unknown origin) expressed in HEK293T cells cotransfected with GFP assessed as inhibition of CXCL8-induced AKT phosphorylation at 10 to 30 uM post CXCL8 treatment by immunoblot assay; format: cell-based; conditions: dose 10-30 µM
[23] = target: T1, C-X-C chemokine receptor type 2 (Homo sapiens); assay: Antagonist activity at CXCR2 (unknown origin) expressed in HEK293T cells cotransfected with GFP assessed as inhibition of CXCL8-induced cJUN phosphorylation at 10 to 30 uM post CXCL8 treatment by immunoblot assay; format: cell-based; conditions: dose 10-30 µM; method in brief: as §1
[24] = target: T3, C-X-C chemokine receptor type 2; assay: Inhibition of CXCR2 (unknown origin) expressed in HEK293T cells cotransfected with GFP-p22F assessed as reduction in IL-8-induced cAMP incubated for 10 mins followed by IL-8 stimulation and measured after 10 mins by luminescence based assay; format: functional, cell-based; method in brief: as §2
[25] = target: T1, C-X-C chemokine receptor type 2 (Homo sapiens); assay: Antagonist activity at CXCR2 (unknown origin) expressed in HEK293T cells cotransfected with GFP and p22F assessed as inhibition of […] at 30 uM incubated at 37 degC for 30 min and at room temperature for 30 min by fluorescence based assay; format: functional, cell-based; conditions: time 60.0 min; method in brief: as §3
[26] = tested on: SK-OV-3; assay: Inhibition of colony formation in human SK-OV-3 cells at 38 nM incubated for 7 to 10 days by crystal violet staining based assay; format: functional, cell-based; conditions: time 7-10 day; method in brief: as §7
[27] = target: T1, C-X-C chemokine receptor type 2 (Homo sapiens); assay: as §5, with “recruitment at 10 uM” for “recruitment”, “assay relative to control” for “assay”; format: cell-based
Method in brief: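 Tango assay: CXCR2-bla or CXCR4-bla U2OS cells were seeded at 11000/well for 24 h in DMEM with 1% dialyzed FBS. Cells were pretreated with inhibitor for 30 min, then given CXCL8 (12 nM; CXCR2) or SDF-1α (60 nM; CXCR4) for 5 h at 37 °C. […] IC50 is the mean±SD of ≥3 independent experiments.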

T6 sequence (P30536 whole entry): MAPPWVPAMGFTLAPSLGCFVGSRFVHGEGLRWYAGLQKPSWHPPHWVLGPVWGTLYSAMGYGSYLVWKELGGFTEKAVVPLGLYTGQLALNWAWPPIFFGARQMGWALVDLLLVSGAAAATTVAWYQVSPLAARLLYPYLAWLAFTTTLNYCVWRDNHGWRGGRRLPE
Chain of C-X-C chemokine receptor type 4 (P61073 whole entry, the tested form may be a part): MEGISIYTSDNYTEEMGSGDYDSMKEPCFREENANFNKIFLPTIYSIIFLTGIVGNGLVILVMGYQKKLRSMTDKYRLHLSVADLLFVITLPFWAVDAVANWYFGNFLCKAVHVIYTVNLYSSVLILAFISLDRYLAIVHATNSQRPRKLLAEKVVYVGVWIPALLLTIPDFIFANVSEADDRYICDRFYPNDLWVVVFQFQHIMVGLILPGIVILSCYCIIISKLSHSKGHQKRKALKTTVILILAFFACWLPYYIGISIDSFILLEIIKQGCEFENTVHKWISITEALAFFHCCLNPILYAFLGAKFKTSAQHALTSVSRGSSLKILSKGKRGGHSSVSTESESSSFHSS
T2 sequence (P41595 whole entry): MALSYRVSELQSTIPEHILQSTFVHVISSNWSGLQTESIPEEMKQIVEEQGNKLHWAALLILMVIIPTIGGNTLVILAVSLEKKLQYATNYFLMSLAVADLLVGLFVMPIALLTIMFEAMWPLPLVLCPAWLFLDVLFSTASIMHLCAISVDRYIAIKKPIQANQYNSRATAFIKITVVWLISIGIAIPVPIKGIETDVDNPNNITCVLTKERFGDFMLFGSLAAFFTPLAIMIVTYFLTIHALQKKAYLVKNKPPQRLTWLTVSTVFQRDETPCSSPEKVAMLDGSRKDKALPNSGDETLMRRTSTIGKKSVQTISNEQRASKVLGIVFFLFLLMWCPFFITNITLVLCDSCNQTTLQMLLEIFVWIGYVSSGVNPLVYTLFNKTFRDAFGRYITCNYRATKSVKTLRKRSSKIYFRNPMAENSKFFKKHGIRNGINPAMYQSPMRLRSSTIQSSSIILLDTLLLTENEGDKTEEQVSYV

N#Cc1ccc(NC(=O)Nc2ccccc2Br)c2nn[nH]c12
Activity [1]: inactive | Activity [2]: inactive | inhibition [3]: Active | Activity [4]: Active | Activity [5]: inactive | Activity [6]: Active | Activity [7]: Active | Activity [8]: inactive

CC1COCc2sc(NC(=S)Nc3ccccc3)c(C(=O)OC(C)(C)C)c21 (stereo not drawn)
Ki [9]: > 10 µM | IC50 [10]: > 15 µM | IC50 [11]: 1.7 µM | Ki [12]: > 10 µM | inhibition [13]: 55.2% | inhibition [14]: Active | inhibition [15]: 58% | inhibition [16]: 63.1% | Ki [17]: 4 µM

C[C@@H](NC(=S)Nc1sc2c(c1C(=O)OC(C)(C)C)CCOC2)c1ccccc1
Activity [18]: inactive | IC50 [10]: > 30 µM | IC50 [11]: 1.6 µM | Activity [19]: inactive | Ki [12]: > 10 µM | inhibition [13]: 59% | inhibition [14]: Active | inhibition [3]: Active | Activity [20]: inactive | inhibition [16]: 64% | Activity ([21]; filed as antagonist): Active | Activity [22]: inactive | Ki [17]: > 10 µM | Activity [23]: inactive

CSc1nnc2n(-c3ccccc3)c(=O)c3c4c(sc3n12)CCC[C@H]4C
IC50 [24]: 7.79 µM | Activity [25]: inactive | Activity ([20]; filed as antagonist): Active | Activity [21]: inactive

COc1cccc2c1C(=O)c1c(O)c3c(c(O)c1C2=O)C[C@@](O)(C(=O)CO)C[C@@H]3O[C@H]1C[C@H](N)[C@H](O)[C@H](C)O1
inhibition [26]: inactive

CC(C)(C)OC(=O)c1c(NC(=S)Nc2ccc(F)cc2)sc2c1CCOC2
Activity [18]: inactive | IC50 [10]: > 30 µM | IC50 [11]: 1.1 µM | Activity [19]: inactive | Activity [25]: inactive | inhibition [27]: 87% | inhibition [14]: Active | inhibition [3]: Active | Activity [20]: inactive | Activity ([21]; filed as antagonist): Active | Activity [22]: inactive | Activity [23]: inactive
